The target in data set [1] is Muscarinic acetylcholine receptor (Rattus norvegicus) (UniProt P08482+P08483+P08485+P08911+P10980). As to the kind of experiment: Displacement of [3H]-QNB from muscarinic receptor in rat brain cortical membranes at 30 uM after 60 mins by liquid scintillation counting. Type of data set: cell membranes. The following applies: Membrane. In outline: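 Cortical membranes, 150 µg protein, with 0.1 nM [3H]-QNB in 50 mM Tris-HCl pH 7.4 at room temperature for 60 min. Non-specific binding was defined with atropine sulfate. Samples were diluted with cold 5 mM Tris-HCl, vacuum-filtered on glass fibre filters and counted by liquid scintillation.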

The target of data set [2] is T1, 5-hydroxytryptamine receptor 1A (Rattus norvegicus, UniProt P19327).
T1 sequence (P19327 whole entry): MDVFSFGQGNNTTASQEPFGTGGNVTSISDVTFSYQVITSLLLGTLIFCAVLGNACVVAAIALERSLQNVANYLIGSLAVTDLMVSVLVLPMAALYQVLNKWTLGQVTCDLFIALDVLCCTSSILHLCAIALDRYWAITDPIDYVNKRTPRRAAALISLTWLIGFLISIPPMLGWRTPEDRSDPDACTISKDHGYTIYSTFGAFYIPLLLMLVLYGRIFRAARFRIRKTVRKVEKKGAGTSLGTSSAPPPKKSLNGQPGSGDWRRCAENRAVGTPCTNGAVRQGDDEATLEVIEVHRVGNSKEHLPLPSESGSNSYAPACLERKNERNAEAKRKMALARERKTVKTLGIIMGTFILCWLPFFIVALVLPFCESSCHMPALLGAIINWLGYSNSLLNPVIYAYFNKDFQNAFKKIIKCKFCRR
As to the kind of experiment: Displacement of [3H]-8-OH-DPAT from 5HT1A receptor in rat brain hippocampal membranes after 15 mins by liquid scintillation counting. Type of data set: cell membranes, Membrane. In outline: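 Hippocampal membranes, 40 µg protein, incubated with 1 nM [3H]-8-OH-DPAT at 37 °C for 15 min under yellow light. Buffer was 50 mM Tris-HCl pH 7.4 with 1 mM CaCl2, 1 mM MnCl2 and pargyline. Filters were soaked in 0.5% polyethyleneimine. IC50 came from nonlinear regression fitted with one or two sites. Ki by Cheng-Prusoff, using Kd from saturation experiments.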

The subject of data set [3] is Mus musculus. Kind of data set: Antipsychotic activity in CF1 mouse assessed as prevention of apomorphine-induced climbing behaviour at 0.1 to 10 mg/kg, ip administered 30 mins prior apomorphine challenge measured 5 to 30 mins post challenge. Type of data set: functional, organism-based. In outline:
(§1)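 Adult male mice, 25–35 g, dosed i.p. at 10 ml/kg, then placed in wire-bar cages for 30 min. Apomorphine 4 mg/kg s.c. followed. Climbing was scored 0–4 for 1 min at 5, 10, 15, 20, 25 and 30 min; the climbing index is the sum of scores. n = 7–9. Analysed by one-way ANOVA with Newman-Keuls post hoc test.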

In data set [4] the target is 5-hydroxytryptamine receptor 2A (Rattus norvegicus, UniProt P14842). As to the kind of experiment: Displacement of [3H]-ketanserin from 5HT2A receptor in rat brain cortical membranes after 15 mins by liquid scintillation counting. Type of data set: cell membranes, Membrane.
Sequence of 5-hydroxytryptamine receptor 2A (P14842 whole entry): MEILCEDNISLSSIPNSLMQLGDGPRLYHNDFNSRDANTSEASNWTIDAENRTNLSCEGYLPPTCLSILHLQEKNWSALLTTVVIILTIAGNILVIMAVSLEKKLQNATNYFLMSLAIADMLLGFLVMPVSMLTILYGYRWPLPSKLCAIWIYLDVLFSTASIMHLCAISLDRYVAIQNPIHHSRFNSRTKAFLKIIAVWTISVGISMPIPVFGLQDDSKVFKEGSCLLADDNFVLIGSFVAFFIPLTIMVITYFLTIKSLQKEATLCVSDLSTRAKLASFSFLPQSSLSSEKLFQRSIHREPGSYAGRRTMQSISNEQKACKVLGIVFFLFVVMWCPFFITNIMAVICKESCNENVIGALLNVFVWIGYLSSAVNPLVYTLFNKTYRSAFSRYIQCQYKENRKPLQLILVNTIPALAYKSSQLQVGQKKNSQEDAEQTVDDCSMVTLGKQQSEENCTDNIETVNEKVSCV
Data set [5] addresses Dopamine D2 receptor and Serotonin 2a receptor (D2 and 5HT2a) (Rattus norvegicus) (UniProt P61169+P14842). As to the kind of experiment: Selectivity ratio of Ki for dopamine D2 receptor in rat brain striatal membranes to Ki for 5HT2A receptor in rat brain cortical membranes. Type of data set: cell membranes. To be noted: Membrane.
Data set [6] has as its system Alpha-2 adrenergic receptor (Rattus norvegicus). Kind of data set: Antagonist activity at alpha2 adrenoreceptor in rat brain cortical membranes assessed as inhibition of [3H]-RX821002 binding to receptor after 45 mins by competition assay in absence of GTP.
Data set [7] has as its target 5-hydroxytryptamine receptor 2A (Rattus norvegicus) (UniProt P14842). Kind of data set: Antagonist activity at 5HT2A receptor in rat brain cortical membranes assessed as inhibition of [3H]-ketanserin binding to receptor after 15 mins by competition assay in presence of GTP. Type of data set: cell membranes. The essentials:
(§2)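 Rat cortical membranes, 150 µg protein, with 1 nM [3H]-ketanserin and 100 nM prazosin in 50 mM Tris-HCl pH 7.4, 37 °C, 15 min. Non-specific binding was defined with ketanserin. For the GTP shift, paired competition curves were run without and with guanylyl nucleotide (0.1 mM Gpp(NH)p or 1 mM GTP).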

In data set [8] the test system is Mus musculus. As to the kind of experiment: Toxicity in CF1 mouse assessed as reduction in locomotor activity measuring number of crossings at 10 mg/kg, ip administered 30 mins prior ketamine challenge measured for 20 mins post challenge. To be noted: in vivo. Type of data set: organism-based. Also noted: dose 10 mg/kg, route intraperitoneal.
Data set [9] relates to Mus musculus. Kind of data set: Antipsychotic activity in ip dosed CF1 mouse assessed as prevention of apomorphine-induced climbing behaviour compound administered 30 mins prior apomorphine challenge measured 5 to 30 mins post challenge. Type of data set: functional, organism-based. The essentials:
as §1

For data set [10], the system named is Mus musculus. As to the kind of experiment: Toxicity in CF1 mouse assessed as effect on locomotor activity measuring number of crossings at 1 to 3 mg/kg, ip administered 30 mins prior ketamine challenge measured for 20 mins post challenge. Type of data set: organism-based. Further details: dose 1-3 mg/kg, route intraperitoneal. To be noted: in vivo.
Data set [11] concerns Mus musculus. Kind of data set: Antipsychotic activity in ip dosed CF1 mouse assessed as prevention of ketamine-induced hyperlocomotion compound administered 30 mins prior ketamine challenge measured for 20 mins post challenge. Type of data set: functional, organism-based. In outline: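 Mice were pretreated (reference drug orally after 2 h fast; test compound i.p.) and placed in the arena centre. Ketamine 10 mg/kg s.c. was given 30 min later. A blinded observer counted total square crossings over 20 min in a dimly lit room. n = 7–8. Analysed by one-way ANOVA with Newman-Keuls post hoc test.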

Data set [12] deals with Alpha-2 adrenergic receptor (Rattus norvegicus). As to the kind of experiment: Antagonist activity at alpha2 adrenoreceptor in rat brain cortical membranes assessed as inhibition of [3H]-RX821002 binding to receptor after 45 mins by competition assay in presence of GTP.
Data set [13] has as its target T2, 5-hydroxytryptamine receptor 1A (Rattus norvegicus) (UniProt P19327).
T2 sequence (whole entry): T1 sequence (P19327 whole entry)
As to the kind of experiment: Partial agonist activity at 5HT1A receptor in rat brain hippocampal membranes assessed as inhibition of [3H]-8-OH-DPAT binding to receptor after 15 mins by competition assay. Type of data set: cell membranes. In outline: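 Hippocampal membranes, 40 µg protein, incubated with 1 nM [3H]-8-OH-DPAT at 37 °C for 15 min under yellow light. Buffer was 50 mM Tris-HCl pH 7.4 with 1 mM CaCl2, 1 mM MnCl2 and pargyline. Non-specific binding was defined with 5-HT. Filters were soaked in 0.5% polyethyleneimine. IC50 came from nonlinear regression fitted with one or two sites. Ki by Cheng-Prusoff, using Kd from saturation experiments.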

The target of data set [14] is 5-hydroxytryptamine receptor 2A (Rattus norvegicus) (UniProt P14842). As to the kind of experiment: Antagonist activity at 5HT2A receptor in rat brain cortical membranes assessed as inhibition of [3H]-ketanserin binding to receptor after 15 mins by competition assay in absence of GTP. Type of data set: cell membranes. The essentials:
as §2

We go through 6 compounds from ChEMBL document CHEMBL2412990, “Synthesis and pharmacological evaluation of new N-phenylpiperazine derivatives designed as homologues of the antipsychotic lead compound LASSBio-579” (Eur J Med Chem, 2013).

pKi: −log10 of the molar value. Activity calls are given as the source filed them. The rule behind the calls is not given here.

Sequence of 5-hydroxytryptamine receptor 2A (Rattus norvegicus) (P14842 whole entry): as above
Sequence of Dopamine D2 receptor and Serotonin 2a receptor (D2 and 5HT2a) (Rattus norvegicus) (P14842 whole entry, looked up): as the sequence (P14842 whole entry) above
Sequence of Dopamine D2 receptor and Serotonin 2a receptor (D2 and 5HT2a) (Rattus norvegicus) (P61169 whole entry, looked up): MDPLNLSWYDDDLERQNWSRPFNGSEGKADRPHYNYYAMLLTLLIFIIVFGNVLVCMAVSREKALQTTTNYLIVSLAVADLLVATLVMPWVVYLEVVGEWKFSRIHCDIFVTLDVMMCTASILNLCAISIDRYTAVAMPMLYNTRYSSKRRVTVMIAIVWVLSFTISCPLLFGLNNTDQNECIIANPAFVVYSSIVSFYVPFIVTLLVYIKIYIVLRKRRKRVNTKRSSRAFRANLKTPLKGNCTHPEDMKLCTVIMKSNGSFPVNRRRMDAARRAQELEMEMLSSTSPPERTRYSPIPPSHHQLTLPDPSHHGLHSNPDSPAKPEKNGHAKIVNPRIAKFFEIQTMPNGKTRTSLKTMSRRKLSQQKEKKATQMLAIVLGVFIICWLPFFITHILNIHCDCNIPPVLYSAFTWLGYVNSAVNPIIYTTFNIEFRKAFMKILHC

`Clc1ccc(-n2cc(CN3CCN(c4ccccc4)CC3)cn2)cc1`: the inhibition in [1] was 22%. Moreover, the pKi in [2] is 6.66; in [4] it was 5.16. Further, the result in the data set on Mus musculus [3] was Active. Also, in [5], the Ratio Ki worked out at 0.056.

`Clc1ccc(-n2cc(CCCCN3CCN(c4ccccc4)CC3)cn2)cc1` returned an inhibition in [1] of 2%. The inhibition result in data set [6], in data set [7], in [12], in [13] and in data set [14] was “Active” throughout. Also, the pKi in [2] was 7.05; in data set [4], 6.19. Further, the Activity result was “Toxic” in the data set with Mus musculus [8], “Dose-dependent effect” in the data set on Mus musculus [9], “Non-toxic” in the data set on Mus musculus [10] and “Dose-dependent effect” with Mus musculus [11]. Moreover, the Ratio Ki in data set [5] was 0.4.

Compound `Clc1ccc(-n2cc(CCCN3CCN(c4ccccc4)CC3)cn2)cc1` showed an inhibition in [1] of 39%. Besides, the pKi in data set [2] is 6.74; in [4] it was 6.22.

`Clc1ccc(-n2cc(COCCCN3CCN(c4ccccc4)CC3)cn2)cc1`: the inhibition in data set [1] came out at 28%. Moreover, the values for the pKi in data set [2] and in [4] were 6.51 and 6.19, respectively.

`Clc1ccc(-n2cc(COCCN3CCN(c4ccccc4)CC3)cn2)cc1` gave an inhibition in data set [1] of 11%. Further, the pKi in data set [2] was 6.96; in [4] it was 5.60.

The compound `Clc1ccc(-n2cc(CCCCCN3CCN(c4ccccc4)CC3)cn2)cc1` had an inhibition in data set [1] of 26%. The pKi in [2] is 6.80; in data set [4], 6.02.
